Reference: ChEMBL document CHEMBL1687913, “Structure-activity relationship, conformational and biological studies of temporin L analogues” (J Med Chem, 2011)
In brackets after ≈: the same amount, converted by molar mass. Where a SMILES comes first, the peptide text is derived from it. [ ]: non-standard residue; d: D form. Orn = NCCC[C@H](N)C(=O)O

Tests used:
[1] = tested on: Priestia megaterium; assay: Antibacterial activity against Bacillus megaterium Bm11 after 18 to 20 hrs by microbroth dilution method; assay type: functional
Procedure, shortened: (§1)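 CLSI microbroth dilution, adapted. Mid-log bacteria, 2 × 10^6 CFU/mL in Mueller-Hinton broth, mixed 1:1 with MH broth holding peptide in serial 2-fold dilutions in 20% ethanol (0.75-48 μM). Incubated 18-20 h at 37 °C; growth read as A600. MIC is the lowest concentration giving 100% growth inhibition.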

[2] = tested on: Staphylococcus aureus; assay: Antibacterial activity against Staphylococcus aureus ATCC 25923 after 18 to 20 hrs by microbroth dilution method; assay type: functional; procedure, shortened: as §1
[3] = Toxicity in human erythrocytes assessed as hemolysis at 12 uM after 40 mins; assay type: cell-based, Erythrocyte; details: read-out: Activity
Procedure, shortened: (§2)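 Human red blood cells suspended in 0.9% (w/v) NaCl and incubated 40 min at 37 °C with gentle mixing with serial 2-fold peptide dilutions (peptide predissolved in 20% ethanol). Spun 5 min at 900g; supernatant read at 415 nm. Cells lysed in distilled water set the 100% lysis reference.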

[4] = tested on: Acinetobacter junii; assay: Antibacterial activity against […] Acinetobacter junii RT-4 after 18 to 20 hrs by microbroth dilution method; assay type: functional; procedure, shortened: as §1
[5] = tested on: Staphylococcus epidermidis; assay: Antibacterial activity against Staphylococcus epidermidis ATCC 12228 after 18 to 20 hrs by microbroth dilution method; assay type: functional; procedure, shortened: as §1
[6] = tested on: Schizosaccharomyces pombe; assay: Antifungal activity against Schizosaccharomyces pombe after 18 to 20 hrs by microbroth dilution method; assay type: functional
Procedure, shortened: (§3)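 Yeasts tested by adapted CLSI microbroth dilution in Winge medium. Peptide given in serial 2-fold dilutions (0.75-48 μM, made in 20% ethanol). Incubation 18-20 h at 30 °C, read at A600. MIC taken as the concentration giving complete (100%) growth inhibition.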

[7] = tested on: Enterococcus faecalis; assay: Antibacterial activity against Enterococcus faecalis ATCC 29212 after 18 to 20 hrs by microbroth dilution method; assay type: functional; procedure, shortened: as §1
[8] = tested on: Candida albicans; assay: Antifungal activity against Candida albicans ATCC 10231 after 18 to 20 hrs by microbroth dilution method; assay type: functional; procedure, shortened: as §3
[9] = tested on: Saccharomyces cerevisiae; assay: Antifungal activity against Saccharomyces cerevisiae after 18 to 20 hrs by microbroth dilution method; assay type: functional; procedure, shortened: as §3
[10] = tested on: Pseudomonas aeruginosa; assay: Antibacterial activity against Pseudomonas aeruginosa ATCC 15692 after 18 to 20 hrs by microbroth dilution method; assay type: functional; procedure, shortened: as §1
[11] = tested on: Acinetobacter baumannii; assay: Antibacterial activity against Acinetobacter baumannii ATCC 19606 after 18 to 20 hrs by microbroth dilution method; assay type: functional; procedure, shortened: as §1
[12] = tested on: Yersinia pseudotuberculosis; assay: Antibacterial activity against Yersinia pseudotuberculosis YPIII after 18 to 20 hrs by microbroth dilution method; assay type: functional
Procedure, shortened: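 Broth microdilution adapted from CLSI. Mid-log bacteria at 2 × 10^6 CFU/mL in Mueller-Hinton broth were mixed 1:1 with MH broth containing peptide in serial 2-fold dilutions (peptide in 20% ethanol), 0.75-48 μM. Plates were incubated 18-20 h at 37 °C and growth was read as A600. MIC is the concentration giving 100% growth inhibition.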

[13] = tested on: Staphylococcus aureus; assay: Antibacterial activity against Staphylococcus aureus Cowan I after 18 to 20 hrs by microbroth dilution method; assay type: functional; procedure, shortened: as §1
[14] = tested on: Pseudomonas aeruginosa; assay: Antibacterial activity against Pseudomonas aeruginosa ATCC 27853 after 18 to 20 hrs by microbroth dilution method; assay type: functional; procedure, shortened: as §1
[15] = Toxicity in human erythrocytes assessed as hemolysis at 24 uM after 40 mins; assay type: cell-based, Erythrocyte; details: read-out: Activity; procedure, shortened: as §2
[16] = tested on: Staphylococcus capitis; assay: Antibacterial activity against Staphylococcus capitis after 18 to 20 hrs by microbroth dilution method; assay type: functional; procedure, shortened: as §1
[17] = tested on: Escherichia coli; assay: Antibacterial activity against Escherichia coli ATCC 25922 after 18 to 20 hrs by microbroth dilution method; assay type: functional; procedure, shortened: as §1
[18] = Toxicity in human erythrocytes assessed as hemolysis at 1.5 uM after 40 mins; assay type: cell-based, Erythrocyte; details: read-out: Activity; procedure, shortened: as §2
[19] = tested on: Pseudomonas syringae; assay: Antibacterial activity against Pseudomonas syringae pv tobaci after 18 to 20 hrs by microbroth dilution method; assay type: functional; procedure, shortened: as §1
[20] = Toxicity in human erythrocytes assessed as hemolysis at 3 uM after 40 mins; assay type: cell-based, Erythrocyte; details: read-out: Activity; procedure, shortened: as §2
[21] = tested on: Escherichia coli; assay: Antibacterial activity against Escherichia coli D21 after 18 to 20 hrs by microbroth dilution method; assay type: functional; procedure, shortened: as §1
[22] = tested on: Streptococcus pyogenes; assay: Antibacterial activity against Streptococcus pyogenes ATCC 21547 after 18 to 20 hrs by microbroth dilution method; assay type: functional; procedure, shortened: as §1
[23] = Toxicity in human erythrocytes assessed as hemolysis at 6 uM after 40 mins; assay type: cell-based, Erythrocyte; details: read-out: Activity; procedure, shortened: as §2

SMILES: CC[C@H](C)[C@H](NC(=O)[C@H](CCCN)NC(=O)CNC(=O)[C@H](CC(C)C)NC(=O)[C@H](Cc1ccccc1)NC(=O)[C@H](CCCCN)NC(=O)[C@H](CO)NC(=O)[C@H](Cc1ccccc1)NC(=O)[C@H](Cc1c[nH]c2ccccc12)NC(=O)[C@H](CCC(N)=O)NC(=O)[C@@H](NC(=O)[C@@H](N)Cc1ccccc1)C(C)C)C(=O)N[C@@H](CC(C)C)C(N)=O (H-FVQWFSKFLG[Orn]IL-NH2)
- MIC [1]: 1.5 µM (≈ 2.4 µg/mL)
- MIC [2]: 3 µM (≈ 4.79 µg/mL)
- hemolysis at 40 min, 12 µM [3]: 62%
- MIC [4]: 12 µM (≈ 19.2 µg/mL)
- MIC [5]: 3 µM (≈ 4.79 µg/mL)
- MIC [6]: 12 µM (≈ 19.2 µg/mL)
- MIC [7]: 6 µM (≈ 9.59 µg/mL)
- MIC [8]: 6 µM (≈ 9.59 µg/mL)
- MIC [9]: 12 µM (≈ 19.2 µg/mL)
- MIC [10]: 24 µM (≈ 38.4 µg/mL)
- MIC [11]: 12 µM (≈ 19.2 µg/mL)
- MIC [12]: 3 µM (≈ 4.79 µg/mL)
- MIC [13]: 1.5 µM (≈ 2.4 µg/mL)
- MIC [14]: 24 µM (≈ 38.4 µg/mL)
- hemolysis at 40 min, 24 µM [15]: 89%
- MIC [16]: 3 µM (≈ 4.79 µg/mL)
- MIC [17]: 12 µM (≈ 19.2 µg/mL)
- hemolysis at 40 min, 1.5 µM [18]: 3%
- MIC [19]: 12 µM (≈ 19.2 µg/mL)
- hemolysis at 40 min, 3 µM [20]: 7%
- MIC [21]: 12 µM (≈ 19.2 µg/mL)
- MIC [22]: 24 µM (≈ 38.4 µg/mL)
- hemolysis at 40 min, 6 µM [23]: 22%

SMILES: CC[C@H](C)[C@H](NC(=O)[C@H](CCCNC(=N)N)NC(=O)CNC(=O)[C@H](CC(C)C)NC(=O)[C@H](Cc1ccccc1)NC(=O)[C@H](CCCNC(=N)N)NC(=O)[C@H](CO)NC(=O)[C@H](Cc1ccccc1)NC(=O)[C@H](Cc1c[nH]c2ccccc12)NC(=O)[C@H](CCC(N)=O)NC(=O)[C@@H](NC(=O)[C@@H](N)Cc1ccccc1)C(C)C)C(=O)N[C@@H](CC(C)C)C(N)=O (H-FVQWFSRFLGRIL-NH2)
- MIC [1]: 6 µM (≈ 10 µg/mL)
- MIC [2]: 6 µM (≈ 10 µg/mL)
- hemolysis at 40 min, 12 µM [3]: 90%
- MIC [4]: 6 µM (≈ 10 µg/mL)
- MIC [5]: 6 µM (≈ 10 µg/mL)
- MIC [6]: 6 µM (≈ 10 µg/mL)
- MIC [7]: 12 µM (≈ 20 µg/mL)
- MIC [8]: 12 µM (≈ 20 µg/mL)
- MIC [9]: 12 µM (≈ 20 µg/mL)
- MIC [10]: 24 µM (≈ 40 µg/mL)
- MIC [11]: 6 µM (≈ 10 µg/mL)
- MIC [12]: 6 µM (≈ 10 µg/mL)
- MIC [13]: 6 µM (≈ 10 µg/mL)
- MIC [14]: 48 µM (≈ 80.1 µg/mL)
- hemolysis at 40 min, 24 µM [15]: 98%
- MIC [16]: 6 µM (≈ 10 µg/mL)
- MIC [17]: 12 µM (≈ 20 µg/mL)
- hemolysis at 40 min, 1.5 µM [18]: 4%
- MIC [19]: 12 µM (≈ 20 µg/mL)
- hemolysis at 40 min, 3 µM [20]: 9%
- MIC [21]: 48 µM (≈ 80.1 µg/mL)
- MIC [22]: 6 µM (≈ 10 µg/mL)
- hemolysis at 40 min, 6 µM [23]: 29%

SMILES: CC[C@H](C)[C@H](NC(=O)[C@H](CCCNC(=N)N)NC(=O)CNC(=O)[C@H](CC(C)C)NC(=O)[C@H](Cc1ccccc1)NC(=O)[C@H](CCCCN)NC(=O)[C@H](CO)NC(=O)[C@H](Cc1ccccc1)NC(=O)[C@H](Cc1c[nH]c2ccccc12)NC(=O)[C@H](CCCNC(=N)N)NC(=O)[C@@H](NC(=O)[C@@H](N)Cc1ccccc1)C(C)C)C(=O)N[C@@H](CC(C)C)C(N)=O (H-FVRWFSKFLGRIL-NH2)
- MIC [1]: 3 µM (≈ 5 µg/mL)
- MIC [2]: 6 µM (≈ 10 µg/mL)
- hemolysis at 40 min, 12 µM [3]: 100%
- MIC [4]: 3 µM (≈ 5 µg/mL)
- MIC [5]: 3 µM (≈ 5 µg/mL)
- MIC [6]: 12 µM (≈ 20 µg/mL)
- MIC [7]: 12 µM (≈ 20 µg/mL)
- MIC [8]: 12 µM (≈ 20 µg/mL)
- MIC [9]: 24 µM (≈ 40 µg/mL)
- MIC [10]: 12 µM (≈ 20 µg/mL)
- MIC [11]: 6 µM (≈ 10 µg/mL)
- MIC [12]: 3 µM (≈ 5 µg/mL)
- MIC [13]: 6 µM (≈ 10 µg/mL)
- MIC [14]: 24 µM (≈ 40 µg/mL)
- hemolysis at 40 min, 24 µM [15]: 100%
- MIC [16]: 3 µM (≈ 5 µg/mL)
- MIC [17]: 24 µM (≈ 40 µg/mL)
- hemolysis at 40 min, 1.5 µM [18]: 7%
- MIC [19]: 6 µM (≈ 10 µg/mL)
- hemolysis at 40 min, 3 µM [20]: 20%
- MIC [21]: 12 µM (≈ 20 µg/mL)
- MIC [22]: 3 µM (≈ 5 µg/mL)
- hemolysis at 40 min, 6 µM [23]: 52%
